Experimental data from ChEMBL document CHEMBL4024801, “Synthesis and Structure-Activity Relationship (SAR) Studies of Novel Pyrazolopyridine Derivatives as Inhibitors of Enterovirus Replication” (J Med Chem, 2018).

What was measured:
[1] = Selectivity index, ratio of CC50 for human HeLa-RW cells to EC50 for Coxsackievirus B3; type: toxicity; settings: read-out: Ratio CC50/EC50
Outline: (§1)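 HeLa-RW cells in DMEM with 10% FBS were used for both arms. For EC50, cells were infected with CVB3-H3 at a low MOI giving full CPE in 3–4 days and exposed to 2-fold compound dilutions, in triplicate, with a 7-point fit. For CC50, uninfected cells got 2-fold dilutions for the same period. Both arms were fixed, crystal violet-stained and read at OD590.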

Coxsackievirus B3 = assay: Antiviral activity against Coxsackievirus B3 infected in human HeLa-RW cells assessed as protection against virus-induced cytopathic effect after 3 to 4 days by crystal violet staining-based spectrophotometric method; type: functional, cell-based; settings: Enterovirus B
Outline: (§2)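 HeLa-RW cells grown in DMEM with penicillin, streptomycin, glutamine and 10% FBS. They were infected at a low MOI pre-set to give full CPE in 3-4 days. Compound in DMSO was added as serial 2-fold dilutions (7 points), each in triplicate. When control CPE was maximal, cells were fixed with 4% formaldehyde, stained with 0.25% crystal violet and read at OD590. EC50 came from a four-parameter or sigmoidal fit.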

[2] = Cytotoxicity against human HeLa-RW cells after 3 to 4 days by crystal violet staining-based spectrophotometric method; type: cell-based
Outline: (§3)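 Uninfected cells (HeLa-RW or LLC-MK2, in DMEM with penicillin, streptomycin, glutamine and 10% FBS) were exposed to serial 2-fold compound dilutions for the same period as the CPE assay. They were then fixed with formaldehyde, stained with crystal violet and read by OD590 spectrophotometry to derive CC50. Values are means ± s.d. of 3 experiments, or the average of triplicates in one.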

Enterovirus A71 = assay: Antiviral activity against Enterovirus A71 infected in monkey LLC-MK2 cells assessed as protection against virus-induced cytopathic effect after 3 to 4 days by crystal violet staining-based spectrophotometric method; type: functional, cell-based; settings: Enterovirus A
Outline: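 EV-A71 was tested in LLC-MK2 cells grown in DMEM with 10% FBS, penicillin, streptomycin and glutamine, at a low MOI preset to give full CPE in 3–4 days. Compound was dissolved in DMSO and diluted 2-fold, in triplicate. Cells were fixed with formaldehyde when control CPE was maximal, then stained with crystal violet and read at OD590. EC50 came from a 7-point four-parameter or sigmoidal fit.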

[3] = Selectivity index, ratio of CC50 for monkey LLC-MK2 cells to EC50 for Enterovirus A71; type: toxicity; settings: read-out: Ratio CC50/EC50
Outline: as §1, with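 “LLC-MK2” for “HeLa-RW”, “EV-A71” for “CVB3-H3”, “triplicate.” for “triplicate, with a 7-point fit.”, “formaldehyde-fixed,” for “fixed,”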

Poliovirus 1 = assay: Antiviral activity against Poliovirus 1 infected in human HeLa-RW cells assessed as protection against virus-induced cytopathic effect after 3 to 4 days by crystal violet staining-based spectrophotometric method; type: functional, cell-based; settings: Enterovirus C; outline: as §2
Poliovirus 3 = assay: Antiviral activity against Poliovirus 3 infected in human HeLa-RW cells assessed as protection against virus-induced cytopathic effect after 3 to 4 days by crystal violet staining-based spectrophotometric method; type: functional, cell-based; settings: Enterovirus C; outline: as §2
LLC-MK2 = assay: Cytotoxicity against monkey LLC-MK2 cells after 3 to 4 days by crystal violet staining-based spectrophotometric method; type: cell-based, Macaca mulatta; settings: rhesus monkey; outline: as §3
[4] = Selectivity index, ratio of CC50 for human HeLa-RW cells to EC50 for Poliovirus 1; type: toxicity; settings: read-out: Ratio CC50/EC50
Outline: (§4)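 HeLa-RW cells grown in DMEM with penicillin, streptomycin, glutamine and 10% FBS were infected at a low MOI chosen to give full CPE in 3-4 days. Serial 2-fold compound dilutions from DMSO stocks were tested in triplicate. When control CPE was maximal, cells were formaldehyde-fixed, crystal violet-stained and read at OD590. EC50 came from a 7-point curve. CC50 used uninfected cells over the same period.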

[5] = Selectivity index, ratio of CC50 for human HeLa-RW cells to EC50 for Poliovirus 3; type: toxicity; settings: read-out: Ratio CC50/EC50; outline: as §4

| SMILES | selectivity ratio [1] | EC50 (Coxsackievirus B3) [µM] | CC50 ([2]; hela-rw) [µM] | EC50 (Enterovirus A71) [µM] | selectivity ratio [3] | EC50 (Poliovirus 1) [µM] | EC50 (Poliovirus 3) [µM] | CC50 (LLC-MK2) [µM] | selectivity ratio [4] | selectivity ratio [5] | CC50 ([2]; HeLa-RW cells) [µM] |
| --- | --- | --- | --- | --- | --- | --- | --- | --- | --- | --- | --- |
| CC(C)n1ncc2c(C(=O)Nc3ccc(F)c(S(N)(=O)=O)c3)cc(-c3cccs3)nc21 | > 182 | 1.1 | > 200 | 0.8 | 62.5 | > 10 | > 10 | 50 |  |  |  |
| CC(C)n1ncc2c(NC(=O)c3ccc(F)cc3)cc(-c3cccs3)nc21 | 2.6 | 4.7 | 12 | 4 | 12.5 | > 10 | > 10 | 50 |  |  |  |
| CC(C)n1ncc2c(C(=O)Nc3cc(S(N)(=O)=O)ccc3F)cc(-c3cccs3)nc21 | 25.7 | 0.7 | 18 | 0.5 | 50 | 6.3 | 6.3 | 25 | 2.9 | 2.9 |  |
| CC(C)n1ncc2c(C(=O)Nc3cncnc3)cc(-c3cccs3)nc21 | 25.7 | 0.7 | 18 | 0.4 | 50 | 10 | 10 | 20 | 1.8 | 1.8 |  |
| CC(C)n1ncc2c(C(=O)Nc3cccc(C(N)=O)c3)cc(-c3cccs3)nc21 | 25.7 | 0.7 | 18 | 0.8 | 31.3 | 6.3 | 6.3 | 25 | 2.9 | 2.9 |  |
| CC(C)n1ccc2c(C(=O)Nc3cccnc3)cc(-c3cccs3)nc21 | 13.8 | 1.3 | 18 | 0.8 | 31.3 | > 10 | > 10 | 25 |  |  |  |
| CC(C)n1ncc2c(C(=O)Nc3cccnc3)cc(-c3cccs3)nc21 | 62.5 | 0.4 | 25 | 0.5 | > 400 | 10 | 10 | > 200 | 2.5 | 2.5 |  |
| CC(C)n1ccc2c(C(=O)Nc3ccccn3)cc(-c3cccs3)nc21 | 8.5 | 2.2 | 18.8 | 1.2 | > 167 | > 10 | > 10 | > 200 |  |  |  |
| CC(C)n1ncc2c(C(=O)Nc3ncccn3)cc(-c3ccsc3)nc21 | 33.3 | 1.2 | 40 | 1.2 | 41.7 | > 10 | > 10 | 50 |  |  |  |
| CC(C)n1ncc2c(C(=O)Nc3cccnc3)cc(-c3ccsc3)nc21 | 30 | 0.6 | 18 | 2.4 | 15.4 | > 10 | > 10 | 37 |  |  |  |
| CC(C)n1ncc2c(C(=O)Nc3ccccc3F)cc(-c3cccs3)nc21 | 8.9 | 1.4 | 12.5 | 2.3 | 21.7 | 7 | 7 | 50 | 1.8 | 1.8 |  |
| CC(C)n1ncc2c(C(=O)N3CCc4cccnc43)cc(-c3cccs3)nc21 | 4 | 9.4 | 37.5 | 12.5 | 4 | > 10 | > 10 | 50 |  |  |  |
| CC(C)n1ncc2c(C(=O)Nc3cccc(S(N)(=O)=O)c3)cc(-c3cccs3)nc21 | 167 | 1.3 |  | 1.3 | 19.2 | 5 | 5 | 25 | 10 | 10 | 50 to 200 |
| CC(C)n1ncc2c(C(=O)Nc3ccc(F)cn3)cc(-c3cccs3)nc21 | 53.6 | 0.7 | 37.5 | 1.2 | > 167 | > 10 | > 10 | > 200 |  |  |  |
| CC(C)n1ncc2c(C(=O)Nc3cc(C(N)=O)ccc3F)cc(-c3cccs3)nc21 | 23.5 | 0.8 | 18.8 | 0.5 | 50 | 5 | 5 | 25 | 3.8 | 3.8 |  |
| CC(C)n1ncc2c(C(=O)N3CCc4cc(F)ccc43)cc(-c3cccs3)nc21 | 9.9 | 1.9 | 18.8 | 1.3 | > 153 | 10 | 10 | > 200 | 1.9 | 1.9 |  |
| CC(C)n1ncc2c(C(=O)Nc3ccncn3)cc(-c3ccsc3)nc21 | > 167 | 1.2 | > 200 | 0.8 | > 250 | > 10 | > 10 | > 200 |  |  |  |
| CC(C)n1ncc2c(C(=O)Nc3ccccn3)cc(-c3ccsc3)nc21 | 15 | 1.2 | 18 | 0.8 | 31.3 | > 10 | > 10 | 25 |  |  |  |
